Test results from ChEMBL document CHEMBL3272012, “5-(Tetradecyloxy)-2-furancarboxylic acid and related hypolipidemic fatty acid-like alkyloxyarylcarboxylic acids” (J Med Chem, 1977).
One block for each compound: values may come before it.

Legend:
[1] = tested on: Rattus norvegicus; assay: Hypolipidemic activity in Wistar rat assessed as reduction in plasma cholesterol level at 430 umol/kg/day administered through diet for 4 days; assay type: functional; conditions: 96 h
Method in brief: (§1)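 Young male Wistar rats, 170-190 g initial weight, groups of six, given compound mixed thoroughly into Purina Lab Chow ad libitum for 4 or 10 days as stated. Daily dose calculated from food consumption and body weight. Bled by cardiac puncture at end of treatment; plasma cholesterol measured by automated procedure. Expressed as percent reduction versus simultaneous untreated control group; Student's t test.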

[2] = tested on: Rattus norvegicus; assay: Increase in liver weight in Wistar rat at 430 umol/kg/day administered through diet for 4 days; assay type: ADME, organism-based; conditions: in vivo, po, 96 h
Method in brief: (§2)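 Male Wistar rats (170-190 g initial), groups of six, dosed via diet ad libitum for 4 or 10 days, daily dose from food consumption. Liver wet weight measured, expressed as g/100 g final body weight, compared with untreated controls run simultaneously.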

[3] = tested on: Rattus norvegicus; assay: Hypolipidemic activity in Wistar rat assessed as reduction in plasma cholesterol level at 401 umol/kg/day administered through diet for 4 days; assay type: functional; conditions: 96 h
Method in brief: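 Young male Wistar rats, 170-190 g at start, in groups of six, given compound mixed into Purina Lab Chow ad libitum for 4 or 10 days as stated. Daily dose was calculated from food consumption and body weight. Plasma was taken by cardiac puncture at the end and cholesterol measured by automated procedure. Results are % reduction versus a concurrent untreated control group, with Student's t test.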

[4] = tested on: Rattus norvegicus; assay: Hypolipidemic activity in Wistar rat assessed as reduction in plasma triglyceride level at 430 umol/kg/day administered through diet for 4 days; assay type: functional; conditions: 96 h
Method in brief: (§3)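 Young male Wistar rats (initial weight 170-190 g), groups of six, fed compound mixed into Purina Lab Chow ad libitum for 4 or 10 days; daily dose calculated from food consumption and body weight. Bled by cardiac puncture; plasma cholesterol and triglycerides by automated procedures; percent reduction versus simultaneous untreated controls, Student's t test.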

[5] = tested on: Rattus norvegicus; assay: Increase in liver weight in Wistar rat at 401 umol/kg/day administered through diet for 4 days; assay type: ADME, organism-based; conditions: in vivo, po, 96 h; method in brief: as §2
[6] = tested on: Rattus norvegicus; assay: Hypolipidemic activity in Wistar rat assessed as reduction in plasma triglyceride level at 401 umol/kg/day administered through diet for 4 days; assay type: functional; conditions: 96 h; method in brief: as §3
[7] = tested on: Rattus norvegicus; assay: Hypolipidemic activity in Wistar rat assessed as reduction in plasma triglyceride level at 505 umol/kg/day administered through diet for 4 days; assay type: functional; conditions: 96 h
[8] = tested on: Rattus norvegicus; assay: Increase in liver weight in Wistar rat at 505 umol/kg/day administered through diet for 4 days; assay type: ADME, organism-based; conditions: in vivo, po, 96 h
[9] = tested on: Rattus norvegicus; assay: Hypolipidemic activity in Wistar rat assessed as reduction in plasma cholesterol level at 505 umol/kg/day administered through diet for 4 days; assay type: functional; conditions: 96 h; method in brief: as §1
[10] = tested on: Rattus norvegicus; assay: Increase in liver weight in Wistar rat at 449 umol/kg/day administered through diet for 4 days; assay type: ADME, organism-based; conditions: in vivo, po, 96 h
[11] = tested on: Rattus norvegicus; assay: Hypolipidemic activity in Wistar rat assessed as reduction in plasma triglyceride level at 449 umol/kg/day administered through diet for 4 days; assay type: functional; conditions: 96 h
[12] = tested on: Rattus norvegicus; assay: Hypolipidemic activity in Wistar rat assessed as reduction in plasma cholesterol level at 449 umol/kg/day administered through diet for 4 days; assay type: functional; conditions: 96 h; method in brief: as §1
[13] = tested on: Rattus norvegicus; assay: Hypolipidemic activity in Wistar rat assessed as reduction in plasma cholesterol level at 489 umol/kg/day administered through diet for 4 days; assay type: functional; conditions: 96 h; method in brief: as §1
[14] = tested on: Rattus norvegicus; assay: Hypolipidemic activity in Wistar rat assessed as reduction in plasma triglyceride level at 489 umol/kg/day administered through diet for 4 days; assay type: functional; conditions: 96 h
[15] = tested on: Rattus norvegicus; assay: Hypolipidemic activity in Wistar rat assessed as reduction in plasma triglyceride level at 606 umol/kg/day administered through diet for 10 days; assay type: functional; conditions: 240 h
[16] = tested on: Rattus norvegicus; assay: Hypolipidemic activity in Wistar rat assessed as reduction in plasma cholesterol level at 606 umol/kg/day administered through diet for 10 days; assay type: functional; conditions: 240 h; method in brief: as §3
[17] = tested on: Rattus norvegicus; assay: Increase in liver weight in Wistar rat at 606 umol/kg/day administered through diet for 10 days; assay type: ADME, organism-based; conditions: in vivo, po, 240 h
[18] = tested on: Rattus norvegicus; assay: Hypolipidemic activity in Wistar rat assessed as reduction in plasma triglyceride level at 675 umol/kg/day administered through diet for 10 days; assay type: functional; conditions: 240 h
[19] = tested on: Rattus norvegicus; assay: Hypolipidemic activity in Wistar rat assessed as reduction in plasma cholesterol level at 675 umol/kg/day administered through diet for 10 days; assay type: functional; conditions: 240 h; method in brief: as §3
[20] = tested on: Rattus norvegicus; assay: Increase in liver weight in Wistar rat at 675 umol/kg/day administered through diet for 10 days; assay type: ADME, organism-based; conditions: in vivo, po, 240 h
[21] = tested on: Rattus norvegicus; assay: Hypolipidemic activity in Wistar rat assessed as reduction in plasma cholesterol level at 480 umol/kg/day administered through diet for 4 days; assay type: functional; conditions: 96 h; method in brief: as §1
[22] = tested on: Rattus norvegicus; assay: Hypolipidemic activity in Wistar rat assessed as reduction in plasma triglyceride level at 480 umol/kg/day administered through diet for 4 days; assay type: functional; conditions: 96 h
[23] = tested on: Rattus norvegicus; assay: Increase in liver weight in Wistar rat at 480 umol/kg/day administered through diet for 4 days; assay type: ADME, organism-based; conditions: in vivo, po, 96 h
[24] = tested on: Rattus norvegicus; assay: Hypolipidemic activity in Wistar rat assessed as reduction in plasma triglyceride level at 418 umol/kg/day administered through diet for 4 days; assay type: functional; conditions: 96 h; method in brief: as §3
[25] = tested on: Rattus norvegicus; assay: Hypolipidemic activity in Wistar rat assessed as reduction in plasma cholesterol level at 418 umol/kg/day administered through diet for 4 days; assay type: functional; conditions: 96 h; method in brief: as §1
[26] = tested on: Rattus norvegicus; assay: Increase in liver weight in Wistar rat at 418 umol/kg/day administered through diet for 4 days; assay type: ADME, organism-based; conditions: in vivo, po, 96 h; method in brief: as §2
[27] = tested on: Rattus norvegicus; assay: Hypolipidemic activity in Wistar rat assessed as reduction in plasma cholesterol level at 499 umol/kg/day administered through diet for 4 days; assay type: functional; conditions: 96 h; method in brief: as §1
[28] = tested on: Rattus norvegicus; assay: Increase in liver weight in Wistar rat at 499 umol/kg/day administered through diet for 4 days; assay type: ADME, organism-based; conditions: in vivo, po, 96 h; method in brief: as §2
[29] = tested on: Rattus norvegicus; assay: Hypolipidemic activity in Wistar rat assessed as reduction in plasma triglyceride level at 499 umol/kg/day administered through diet for 4 days; assay type: functional; conditions: 96 h; method in brief: as §3
[30] = tested on: Rattus norvegicus; assay: Hypolipidemic activity in Wistar rat assessed as reduction in plasma triglyceride level at 420 umol/kg/day administered through diet for 10 days; assay type: functional; conditions: 240 h; method in brief: as §3
[31] = tested on: Rattus norvegicus; assay: Hypolipidemic activity in Wistar rat assessed as reduction in plasma cholesterol level at 420 umol/kg/day administered through diet for 4 days; assay type: functional; conditions: 96 h; method in brief: as §1
[32] = tested on: Rattus norvegicus; assay: Increase in cholesterol level in Wistar rat liver at 420 umol/kg/day administered through diet for 10 days; assay type: ADME, organism-based; conditions: in vivo, po, 240 h
Method in brief: (§4)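 Male Wistar rats (170-190 g), six per group, given compound by admixture to lab chow ad libitum for 4 or 10 days, dose derived from food intake. Liver cholesterol determined by automated procedure, expressed as mg/g wet tissue, compared with an untreated control group by Student's t test.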

[33] = tested on: Rattus norvegicus; assay: Increase in liver weight in Wistar rat at 420 umol/kg/day administered through diet for 4 days; assay type: ADME, organism-based; conditions: in vivo, po, 96 h; method in brief: as §2
[34] = tested on: Rattus norvegicus; assay: Increase in cholesterol level in Wistar rat liver at 430 umol/kg/day administered through diet for 4 days; assay type: ADME, organism-based; conditions: in vivo, po, 96 h; method in brief: as §4
[35] = tested on: Rattus norvegicus; assay: Hypolipidemic activity in Wistar rat assessed as reduction in plasma cholesterol level at 420 umol/kg/day administered through diet for 10 days; assay type: functional; conditions: 240 h; method in brief: as §1
[36] = tested on: Rattus norvegicus; assay: Increase in liver weight in Wistar rat at 420 umol/kg/day administered through diet for 10 days; assay type: ADME, organism-based; conditions: in vivo, po, 240 h

Activity [2]: 3%
Activity [5]: 0%
SMILES: CCCCCCCCCCCCCCCCOc1cccc(C(=O)OC)c1
inhibition in vivo at 430 µmol/kg [1]: 0%
inhibition in vivo at 401 µmol/kg [3]: 0%
inhibition in vivo at 430 µmol/kg [4]: 0%
inhibition in vivo at 401 µmol/kg [6]: 0%

Activity [10]: 5%
SMILES: CCCCCCCCCCCCCCOc1ccc(C(=O)N(CC)CC)cc1
inhibition in vivo at 449 µmol/kg [11]: 0%
inhibition in vivo at 449 µmol/kg [12]: 0%

Activity [23]: 1%
SMILES: CCCCCCCCCCCCCCOc1ccc(-c2nnn[nH]2)cc1
inhibition in vivo at 480 µmol/kg [21]: 0%
inhibition in vivo at 480 µmol/kg [22]: 0%

Activity [28]: 0%
SMILES: CCCCCCCCCCCCCCOc1ccc(C(C)=O)o1
inhibition in vivo at 499 µmol/kg [27]: 0%
inhibition in vivo at 499 µmol/kg [29]: 21%

Activity [32]: 18%
Activity [33]: 0%
SMILES: CCCCCCCCCCCCCCCCCCOc1ccc(C(=O)O)o1
inhibition in vivo at 420 µmol/kg [30]: 53%
inhibition in vivo at 420 µmol/kg [31]: 18%

Activity [2]: 8%
Activity [34]: 0%
SMILES: CCCCCCCCCCCCCCOc1ccc(C(=O)OC)o1
inhibition in vivo at 430 µmol/kg [1]: 32%
inhibition in vivo at 430 µmol/kg [4]: 67%

Activity [36]: 0%
Activity [32]: 3%
SMILES: CCCCCCCCCCCCCCOc1ccc(SCC(=O)O)cc1
inhibition in vivo at 420 µmol/kg [35]: 16%
inhibition in vivo at 420 µmol/kg [30]: 11%

Further lines, the compound ahead of its results:

SMILES: CCCCCCCCCCCCOc1cccc(C(=O)OC)c1
inhibition in vivo at 505 µmol/kg [7]: 55%
Activity [8]: 4%
inhibition in vivo at 505 µmol/kg [9]: 7%

SMILES: CCCCCCCCCCCC(=O)Nc1ccc(C(=O)OCC)cc1
inhibition in vivo at 489 µmol/kg [13]: 0%
inhibition in vivo at 489 µmol/kg [14]: 0%

SMILES: CCCCCCc1ccc(C(=O)CC(=O)OC)cc1
inhibition in vivo at 606 µmol/kg [15]: 35%
inhibition in vivo at 606 µmol/kg [16]: 2%
Activity [17]: 2%

SMILES: CCCCCCOc1ccc(C(=O)O)cc1
inhibition in vivo at 675 µmol/kg [18]: 16%
inhibition in vivo at 675 µmol/kg [19]: 6%
Activity [20]: 1%

SMILES: CCCCCCCCCCCCCCOc1ccc(C(=O)OCC)cc1Cl
inhibition in vivo at 418 µmol/kg [24]: 0%
inhibition in vivo at 418 µmol/kg [25]: 0%
Activity [26]: 0%
